≈ marks a conversion by molar mass, not a printed value.
How the values were obtained:
Assay type in all cases: functional
Bacillus subtilis = experiment: Antimicrobial activity against Bacillus subtilis ATCC 6633 by tube dilution method
Outline: (§1)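 Tube dilution MIC determination. Test agents and reference drugs are dissolved as a stock in 50% DMSO–water, then diluted 4-fold with culture medium plus inoculum. The first dilution (12.5% DMSO) is excluded from scoring. The read-out is the minimum inhibitory concentration.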

Escherichia coli = experiment: Antimicrobial activity against Escherichia coli ATCC 25922 by tube dilution method; outline: as §1
Candida albicans = experiment: Antimicrobial activity against Candida albicans ATCC 10145 by tube dilution method; outline: as §1
Staphylococcus aureus [1] = experiment: Antimicrobial activity against Staphylococcus aureus ATCC 25923 by tube dilution method
Outline: (§2)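 Tube dilution MIC assay. Compounds and standard drugs were dissolved in 50% DMSO–water as stock. The stock was diluted 4-fold with culture medium plus bacterial suspension to give the starting test concentration. That initial tube contained 12.5% DMSO, so no data were taken from it. The MIC was then read across the dilution series.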

Staphylococcus aureus [2] = experiment: Antimicrobial activity against methicillin-resistant Staphylococcus aureus isolates by tube dilution method; outline: as §2
Staphylococcus aureus [3] = experiment: Antimicrobial activity against methicillin-resistant Staphylococcus aureus ATCC […] by tube dilution method; outline: as §2

Row | Structure (SMILES) | MIC (Bacillus subtilis) | MIC (Escherichia coli) | MIC (Candida albicans) | MIC (Staphylococcus aureus [1]) | MIC (Staphylococcus aureus [2]) | MIC (Staphylococcus aureus [3])
1 | COc1ccc(-c2nc3cc(Cl)c(Cl)cc3n2C2CCCC2)cc1 | 50 mg/L (≈ 138 µM) | 50 mg/L (≈ 138 µM) | 6.25 mg/L (≈ 17.3 µM) | 25 mg/L (≈ 69.2 µM) | 25 mg/L (≈ 69.2 µM) | 25 mg/L (≈ 69.2 µM)
2 | Nc1nc2cc(Cl)c(Cl)cc2n1C1CCCC1 | 6.25 mg/L (≈ 23.1 µM) | 50 mg/L (≈ 185 µM) | 6.25 mg/L (≈ 23.1 µM) | 3.12 mg/L (≈ 11.5 µM) | 6.25 mg/L (≈ 23.1 µM) | 6.25 mg/L (≈ 23.1 µM)
3 | CC(=O)Oc1ccc(-c2nc3cc(Cl)c(Cl)cc3n2C2CCCC2)cc1 | 25 mg/L (≈ 64.2 µM) | 25 mg/L (≈ 64.2 µM) | 12.5 mg/L (≈ 32.1 µM) | 50 mg/L (≈ 128 µM) | 50 mg/L (≈ 128 µM) | 50 mg/L (≈ 128 µM)
4 | Fc1ccc(-c2nc3cc(Cl)c(Cl)cc3[nH]2)cc1 | 6.25 mg/L (≈ 22.2 µM) | 50 mg/L (≈ 178 µM) | 6.25 mg/L (≈ 22.2 µM) | 3.12 mg/L (≈ 11.1 µM) | 3.12 mg/L (≈ 11.1 µM) | 3.12 mg/L (≈ 11.1 µM)
5 | Clc1cc2ncn(C3CCCC3)c2cc1Cl | 12.5 mg/L (≈ 49 µM) | 50 mg/L (≈ 196 µM) | 12.5 mg/L (≈ 49 µM) | 6.25 mg/L (≈ 24.5 µM) | 6.25 mg/L (≈ 24.5 µM) | 6.25 mg/L (≈ 24.5 µM)
6 | Clc1cc2nc(Cl)n(C3CCCC3)c2cc1Cl | 25 mg/L (≈ 86.3 µM) | 50 mg/L (≈ 173 µM) | 50 mg/L (≈ 173 µM) | 3.12 mg/L (≈ 10.8 µM) | 6.25 mg/L (≈ 21.6 µM) | 6.25 mg/L (≈ 21.6 µM)
7 | CC(C)Nc1nc2cc(Cl)c(Cl)cc2n1C1CCCC1 | 50 mg/L (≈ 160 µM) | 50 mg/L (≈ 160 µM) | 50 mg/L (≈ 160 µM) | 50 mg/L (≈ 160 µM) | 50 mg/L (≈ 160 µM) | 50 mg/L (≈ 160 µM)
8 | CCOc1cc2c(cc1Cl)nc(-c1ccc(OC(C)=O)cc1)n2C1CCCC1 | 25 mg/L (≈ 62.7 µM) | 50 mg/L (≈ 125 µM) | 6.25 mg/L (≈ 15.7 µM) | 50 mg/L (≈ 125 µM) | 50 mg/L (≈ 125 µM) | 50 mg/L (≈ 125 µM)
9 | CCOc1cc2c(cc1Cl)nc(-c1ccc(Cl)cc1)n2C1CCCC1 | 25 mg/L (≈ 66.6 µM) | 50 mg/L (≈ 133 µM) | 25 mg/L (≈ 66.6 µM) | 50 mg/L (≈ 133 µM) | 50 mg/L (≈ 133 µM) | 50 mg/L (≈ 133 µM)
10 | CCOc1cc2c(cc1Cl)nc(-c1cccc([N+](=O)[O-])c1)n2C1CCCC1 | 25 mg/L (≈ 64.8 µM) | 50 mg/L (≈ 130 µM) | 6.25 mg/L (≈ 16.2 µM) | 50 mg/L (≈ 130 µM) | 12.5 mg/L (≈ 32.4 µM) | 25 mg/L (≈ 64.8 µM)
11 | COc1ccc(-c2nc3cc(Cl)ccc3n2C2CCCC2)cc1 | 25 mg/L (≈ 76.5 µM) | 25 mg/L (≈ 76.5 µM) | 12.5 mg/L (≈ 38.2 µM) | 50 mg/L (≈ 153 µM) | 50 mg/L (≈ 153 µM) | 50 mg/L (≈ 153 µM)
12 | Fc1ccc(-c2nc3cc(Cl)ccc3n2C2CCCC2)cc1 | 12.5 mg/L (≈ 39.7 µM) | 25 mg/L (≈ 79.4 µM) | 12.5 mg/L (≈ 39.7 µM) | 25 mg/L (≈ 79.4 µM) | 25 mg/L (≈ 79.4 µM) | 25 mg/L (≈ 79.4 µM)
13 | CC(C)(C)c1ccc(-c2nc3cc(Cl)ccc3n2C2CCCC2)cc1 | 50 mg/L (≈ 142 µM) | 25 mg/L (≈ 70.8 µM) | 12.5 mg/L (≈ 35.4 µM) | 50 mg/L (≈ 142 µM) | 6.25 mg/L (≈ 17.7 µM) | 12.5 mg/L (≈ 35.4 µM)
14 | N#Cc1ccc(-c2nc3cc(Cl)ccc3n2C2CCCC2)cc1 | 50 mg/L (≈ 155 µM) | 50 mg/L (≈ 155 µM) | 6.25 mg/L (≈ 19.4 µM) | 50 mg/L (≈ 155 µM) | ≥ 50 mg/L | ≥ 50 mg/L
15 | Clc1ccc2c(c1)nc(-c1ccc(OCc3ccccc3)cc1)n2C1CCCC1 | 50 mg/L (≈ 124 µM) | 50 mg/L (≈ 124 µM) | 25 mg/L (≈ 62 µM) | 3.12 mg/L (≈ 7.74 µM) | 6.25 mg/L (≈ 15.5 µM) | 6.25 mg/L (≈ 15.5 µM)
16 | Clc1ccc(-c2nc3cc(Cl)ccc3n2C2CCCC2)cc1 | 25 mg/L (≈ 75.5 µM) | 25 mg/L (≈ 75.5 µM) | 25 mg/L (≈ 75.5 µM) | 50 mg/L (≈ 151 µM) | 50 mg/L (≈ 151 µM) | 50 mg/L (≈ 151 µM)
17 | Fc1ccc(-c2nc3cc(Cl)c(Cl)cc3n2C2CCCC2)cc1 | 50 mg/L (≈ 143 µM) | 25 mg/L (≈ 71.6 µM) | 25 mg/L (≈ 71.6 µM) | 25 mg/L (≈ 71.6 µM) | 50 mg/L (≈ 143 µM) | 50 mg/L (≈ 143 µM)
18 | Clc1ccc(-c2nc3cc(Cl)c(Cl)cc3[nH]2)cc1 | 50 mg/L (≈ 168 µM) | 50 mg/L (≈ 168 µM) | 12.5 mg/L (≈ 42 µM) | 3.12 mg/L (≈ 10.5 µM) | 3.12 mg/L (≈ 10.5 µM) | 3.12 mg/L (≈ 10.5 µM)

Row | Structure (SMILES) | MIC (Bacillus subtilis) | MIC (Escherichia coli) | MIC (Candida albicans) | MIC (Staphylococcus aureus [1]) | MIC (Staphylococcus aureus [2]) | MIC (Staphylococcus aureus [3])
19 | CC(C)(C)c1ccc(-c2nc3cc(Cl)c(Cl)cc3[nH]2)cc1 | 6.25 mg/L (≈ 19.6 µM) | 50 mg/L (≈ 157 µM) | 12.5 mg/L (≈ 39.2 µM) | 3.12 mg/L (≈ 9.77 µM) | 3.12 mg/L (≈ 9.77 µM) | 3.12 mg/L (≈ 9.77 µM)
20 | Clc1cc2nc(-c3ccc4ccccc4c3)[nH]c2cc1Cl | 25 mg/L (≈ 79.8 µM) | 50 mg/L (≈ 160 µM) | 25 mg/L (≈ 79.8 µM) | 50 mg/L (≈ 160 µM) | 50 mg/L (≈ 160 µM) | 50 mg/L (≈ 160 µM)
21 | O=[N+]([O-])c1cccc(-c2nc3cc(Cl)ccc3n2C2CCCC2)c1 | 25 mg/L (≈ 73.1 µM) | 50 mg/L (≈ 146 µM) | 12.5 mg/L (≈ 36.6 µM) | 50 mg/L (≈ 146 µM) | 50 mg/L (≈ 146 µM) | 50 mg/L (≈ 146 µM)
22 | CC(C)(C)c1ccc(-c2nc3cc(Cl)c(Cl)cc3n2C2CCCC2)cc1 | 25 mg/L (≈ 64.5 µM) | 50 mg/L (≈ 129 µM) | 25 mg/L (≈ 64.5 µM) | 6.25 mg/L (≈ 16.1 µM) | 25 mg/L (≈ 64.5 µM) | 25 mg/L (≈ 64.5 µM)
23 | Clc1cc2nc(-c3ccc4ccccc4c3)n(C3CCCC3)c2cc1Cl | 12.5 mg/L (≈ 32.8 µM) | 50 mg/L (≈ 131 µM) | 12.5 mg/L (≈ 32.8 µM) | 50 mg/L (≈ 131 µM) | 25 mg/L (≈ 65.6 µM) | 25 mg/L (≈ 65.6 µM)
24 | Clc1ccc2c(c1)nc(-c1ccc3ccccc3c1)n2C1CCCC1 | 25 mg/L (≈ 72.1 µM) | 50 mg/L (≈ 144 µM) | 6.25 mg/L (≈ 18 µM) | 25 mg/L (≈ 72.1 µM) | 25 mg/L (≈ 72.1 µM) | 25 mg/L (≈ 72.1 µM)
25 | CCOc1cc2c(cc1Cl)nc(-c1ccc(F)cc1)n2C1CCCC1 | 25 mg/L (≈ 69.7 µM) | 50 mg/L (≈ 139 µM) | 50 mg/L (≈ 139 µM) | 6.25 mg/L (≈ 17.4 µM) | 6.25 mg/L (≈ 17.4 µM) | 6.25 mg/L (≈ 17.4 µM)
26 | Nc1nc2cc(Cl)ccc2n1C1CCCC1 | 25 mg/L (≈ 106 µM) | 50 mg/L (≈ 212 µM) | 25 mg/L (≈ 106 µM) | 25 mg/L (≈ 106 µM) | 50 mg/L (≈ 212 µM) | 50 mg/L (≈ 212 µM)
27 | Clc1ccc2c(c1)ncn2C1CCCC1 | 50 mg/L (≈ 227 µM) | ≥ 50 mg/L | 50 mg/L (≈ 227 µM) | 50 mg/L (≈ 227 µM) | 50 mg/L (≈ 227 µM) | 50 mg/L (≈ 227 µM)
28 | Clc1cc2nc(Br)n(C3CCCC3)c2cc1Cl | 25 mg/L (≈ 74.8 µM) | 50 mg/L (≈ 150 µM) | 25 mg/L (≈ 74.8 µM) | 3.12 mg/L (≈ 9.34 µM) | 6.25 mg/L (≈ 18.7 µM) | 6.25 mg/L (≈ 18.7 µM)
29 | CC(=O)Oc1ccc(-c2nc3cc(Cl)ccc3n2C2CCCC2)cc1 | 50 mg/L (≈ 141 µM) | 50 mg/L (≈ 141 µM) | 50 mg/L (≈ 141 µM) | 50 mg/L (≈ 141 µM) | 50 mg/L (≈ 141 µM) | 50 mg/L (≈ 141 µM)
30 | Clc1ccc(-c2nc3cc(Cl)c(Cl)cc3n2C2CCCC2)cc1 | 25 mg/L (≈ 68.4 µM) | 50 mg/L (≈ 137 µM) | 12.5 mg/L (≈ 34.2 µM) | 50 mg/L (≈ 137 µM) | 50 mg/L (≈ 137 µM) | 50 mg/L (≈ 137 µM)
31 | CN(C)c1ccc(-c2nc3cc(Cl)ccc3n2C2CCCC2)cc1 | 25 mg/L (≈ 73.6 µM) | 50 mg/L (≈ 147 µM) | 12.5 mg/L (≈ 36.8 µM) | 12.5 mg/L (≈ 36.8 µM) | 25 mg/L (≈ 73.6 µM) | 25 mg/L (≈ 73.6 µM)
32 | CC1(C)S[C@@H]2[C@H](NC(=O)[C@H](N)c3ccccc3)C(=O)N2[C@H]1C(=O)O [AMPICILLIN] | – | – | – | 0.78 mg/L (≈ 2.23 µM) | 50 mg/L (≈ 143 µM) | 50 mg/L (≈ 143 µM)
33 | O=C(O)c1cn(C2CC2)c2cc(N3CCNCC3)c(F)cc2c1=O [CIPROFLOXACIN] | 0.09 mg/L (≈ 0.272 µM) | – | – | 0.78 mg/L (≈ 2.35 µM) | 12.5 mg/L (≈ 37.7 µM) | –
34 | OC(Cn1cncn1)(Cn1cncn1)c1ccc(F)cc1F [FLUCONAZOLE] | – | – | 1.56 mg/L (≈ 5.09 µM) | – | – | –
35 | CC1(C)S[C@@H]2[C@H](NC(=O)[C@H](N)c3ccccc3)C(=O)N2[C@H]1C(=O)OCOC(=O)[C@@H]1N2C(=O)C[C@H]2S(=O)(=O)C1(C)C [SULTAMICILLIN] | 0.78 mg/L (≈ 1.31 µM) | – | – | 0.39 mg/L (≈ 0.656 µM) | 25 mg/L (≈ 42 µM) | 25 mg/L (≈ 42 µM)
